Screens deposited in PubChem BioAssay by several laboratories.
In the library only some 2.2% were active in any assay of this set; here they are far more common.
DNMT1 block – human DNMT1 methyltransferase inhibitors, primary screen, biochemical, molecular beacon, fluorescence, HinP1I cleavage, uHTS; inhibition (reported as % activation of signal), % at 10 µM; DNA (cytosine-5)-methyltransferase 1 (Homo sapiens), P26358; 0.83% of 360,000 active; in the data active = inhibition above about 50%
Target sequence (P26358 504-1616 limits assumed): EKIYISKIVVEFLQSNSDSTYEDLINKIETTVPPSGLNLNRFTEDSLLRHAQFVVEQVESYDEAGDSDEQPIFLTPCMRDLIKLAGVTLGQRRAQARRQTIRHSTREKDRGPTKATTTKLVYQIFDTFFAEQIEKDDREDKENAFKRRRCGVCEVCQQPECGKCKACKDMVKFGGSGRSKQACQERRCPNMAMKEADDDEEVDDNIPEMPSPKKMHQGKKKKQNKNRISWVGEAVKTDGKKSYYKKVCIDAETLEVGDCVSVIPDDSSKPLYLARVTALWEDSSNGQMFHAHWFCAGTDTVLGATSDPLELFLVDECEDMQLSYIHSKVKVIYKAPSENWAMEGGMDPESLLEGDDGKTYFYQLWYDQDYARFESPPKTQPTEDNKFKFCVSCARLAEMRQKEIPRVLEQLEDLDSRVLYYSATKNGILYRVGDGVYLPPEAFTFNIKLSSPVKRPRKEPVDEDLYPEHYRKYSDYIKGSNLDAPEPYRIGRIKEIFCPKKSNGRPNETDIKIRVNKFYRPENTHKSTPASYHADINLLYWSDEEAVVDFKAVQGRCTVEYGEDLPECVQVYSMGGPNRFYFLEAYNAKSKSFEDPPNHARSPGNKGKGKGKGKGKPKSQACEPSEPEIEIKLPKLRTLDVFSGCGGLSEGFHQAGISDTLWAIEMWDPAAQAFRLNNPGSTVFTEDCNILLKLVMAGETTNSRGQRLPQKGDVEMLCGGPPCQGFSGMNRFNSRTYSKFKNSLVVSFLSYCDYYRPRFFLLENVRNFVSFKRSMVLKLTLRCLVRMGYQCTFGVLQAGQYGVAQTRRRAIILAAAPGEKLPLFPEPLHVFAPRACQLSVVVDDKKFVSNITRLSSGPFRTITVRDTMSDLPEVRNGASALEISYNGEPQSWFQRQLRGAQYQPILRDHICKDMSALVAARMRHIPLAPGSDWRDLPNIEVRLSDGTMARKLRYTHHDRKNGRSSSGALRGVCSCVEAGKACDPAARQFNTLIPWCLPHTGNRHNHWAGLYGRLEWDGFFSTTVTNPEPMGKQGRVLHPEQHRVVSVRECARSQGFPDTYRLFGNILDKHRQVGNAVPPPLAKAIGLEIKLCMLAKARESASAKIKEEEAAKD
GRK2 inh – compounds blocking aptamer binding on GRK2 – biochemical, human GRK2, bead flow cytometry, HTS, primary screen. inhibition of aptamer binding, % at 10 µM. AID 488847, 2010. Beta-adrenergic receptor kinase 1 (Homo sapiens), P25098. 0.59% of 330,000 active. FAM-aptamer displacement from GRK2;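 active = inhibition of aptamer binding above 40%, roughly 3 SD of noise, on plates passing a quality check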;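 also: median bead fluorescence of bound FAM aptamer so fluorescent compounds give negative values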
SUMO1-SIM PPI – modulators of SUMO1 protein-protein interactions, primary screen, biochemical, uHTS | SUMO1 binding to a labelled peptide, TR-FRET, 1 h | inhibition, % at 20 µM | 0.33% of 360,000 active | AID 602429, 2012 | Small ubiquitin-related modifier 1 (Homo sapiens), P63165; in the data active = inhibition above about 37%
Scp1 inh – Scp-1 phosphatase inhibitors, primary screen, biochemical, colorimetric, uHTS. Carboxy-terminal domain RNA polymerase II polypeptide A small phosphatase 1 (Homo …. Recombinant Scp1, phosphopeptide, malachite green phosphate absorbance. inhibition, % at 20 µM. 0.88% of 340,000 active. AID 493091, 2011;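 active = inhibition above about 50% at 20 µM, limit read from the data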
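assay system = SCP-1 phosphatase catalytic domain, residues 76-261 | buffer or medium = 50 mM Tris acetate pH 5.5, 0.005% Tween-20, 10 mM MgCl2 | incubation = enzyme reaction 45 min at room temperature, colour 5 min, stabilisation 30 min | signal = Phosphate-binding colour reagent, absorbance read at 630 nm | measure = % inhibition at 20 µM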
STEP inh – STEP phosphatase inhibitors, primary screen, biochemical, fluorescence intensity, uHTS. 0.25% of 360,000 active. inhibition, % at 20 µM. recombinant STEP, OMFP fluorogenic substrate. Tyrosine-protein phosphatase non-receptor type 5 (Homo sapiens), P54829. AID 588621, 2011;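 active = inhibition at 20 µM, scaled per plate between control wells, above about 37%, limit read from the data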
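Material: STEP (striatal-enriched tyrosine phosphatase) enzyme, cell-free; Compound dosing: 20 µM single dose in 1% DMSO; Technique: fluorescence read at 480 nm ex / 540 nm em; Times: reaction 20 min, ambient temperature; Medium: 50 mM Bis-Tris pH 6.0 with 2.5 mM DTT and 0.005% Tween 20; Also added: OMFP at 25 µM.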
LMPTP block – LMPTP phosphatase inhibitors, primary screen, biochemical, fluorescence intensity, uHTS; recombinant LMPTP-A, OMFP fluorogenic substrate; Low molecular weight phosphotyrosine protein phosphatase (Homo sapiens), P24666; inhibition, % at 20 µM; AID 651560, 2012; 0.22% of 360,000 active;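 active = compounds that cut the enzyme signal by at least half of the control window in the single-dose screen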
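Test system: LMPTP-A phosphatase enzyme; input: 0.625 nM LMPTP-A final; reagent: OMFP substrate, 400 µM final; compound dosing: 20 µM single dose, 3% DMSO; incubation: 50 min dark incubation at room temperature; measured by: endpoint fluorescence intensity from OMFP dephosphorylation; measure: % inhibition relative to no-enzyme and uninhibited control wells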
Hits are given with their value; 0 = inactive; - = no result shown.

SMILES	DNMT1 block	GRK2 inh	SUMO1-SIM PPI	Scp1 inh	STEP inh	LMPTP block
O=C(Cc1cccs1)Nc1ccc(-c2nnn(CC(=O)N3CCOCC3)n2)cc1	-	0	-	78.9	-	-
O=C(Nc1ccc2c(c1)OCO2)C1CCN(Cc2cnn(-c3ccccc3)c2-n2cccc2)CC1	0	0	0	0	0	0
c1ccc(CSc2nnc(-c3ccco3)o2)cc1	0	0	43.7	0	0	0
CC1(C)CC(N2CCN(Cc3ccccc3)CC2)=CC(=[N+]2CCCCC2)C1	0	0	0	106.4	0	0
O=C(O)COc1ccc(/C=N/n2c(COc3ccccc3)nc3ccccc3c2=O)cc1	0	0	57.3	0	0	0
COC(=O)c1ccc(CNC(=O)c2ccccc2C(=O)NCC2(CBr)OCCO2)cc1	0	-	0	-	0	0
O=C(NN1C(=O)CSC1=S)c1cccnc1	0	0	60	0	0	0
CC1(C)Cc2nc3sc4c(=O)n(CC(=O)NCc5ccccc5)cnc4c3cc2CO1	0	0	43	0	0	0
COC(=O)c1ccc(NC(=O)c2cn(-c3cccc(C)n3)cn2)cc1	0	-	0	0	0	0
C#CCOCCOCCOCCNc1nc(N2CCN(C(=O)[C@H](CCCCN)n3cc(CCCC)nn3)CC2)nc(N2CCN(C(=O)[C@H](Cc3ccc(O)cc3)n3cc(CCO)nn3)CC2)n1	0	47	0	0	0	0
COCCCN1C(=O)C(CC(=O)NC(c2ccccc2)c2ccccc2)CC(C(=O)N2CCOCC2)=C1C (stereo unspecified)	0	-	0	-	0	0
OC(COCC1COc2ccccc2O1)CN1CCN(c2ccccc2)CC1 (stereo unspecified)	0	0	0	0	0	0
CCc1ccc(NS(=O)(=O)c2ccc3[nH]cc(C(=O)N4CCc5ccccc54)c(=O)c3c2)cc1	0	41	0	0	0	0
Cc1cc(C(=O)O)ccc1-c1ccc(/C=C2\SC(=O)N(CC(=O)Nc3ccc4c(c3)OCO4)C2=O)o1	100.7	0	72.8	-	64.3	79.5
CCOC(=O)c1c(C)[nH]c(C(=O)N/N=C/c2cc([N+](=O)[O-])ccc2O)c1C	0	0	0	0	0	65
CCn1c(SCC(=O)Nc2sc3c(c2C#N)CCCC3)nnc1-c1ccco1	0	0	0	0	0	0
CC1(C)Cc2c(c(-c3ccco3)nc3sc4c(NCCO)ncnc4c23)CO1	0	0	0	0	0	0
O=C(Nc1c[nH]c(=O)[nH]c1=O)c1ccc2c(c1)C(=O)N(c1cccc([N+](=O)[O-])c1)C2=O	58	-	0	0	0	0
Cc1nc(CN(C)C(=O)c2ccccc2OC2CCN(S(C)(=O)=O)CC2)cs1	0	0	0	0	0	0
O=C1C=CC(=O)c2c(O)c(N3CCN(CCO)CC3)c(Cl)c(O)c21	103	-	91	73	0	76
CC1=C(C#N)C(=O)NC(=O)/C1=C/c1ccc(-c2ccc(S(N)(=O)=O)cc2)o1	0	0	0	0	0	0
COc1ccc(Cn2cc(CN3CC(N4CCN(Cc5ccccc5F)CC4)CS3(=O)=O)nn2)cc1 (stereo unspecified)	-	-	0	-	-	0
O=C1/C(=C/c2c[nH]c3ccccc23)CCC/C1=C\c1c[nH]c2ccccc12	0	0	0	0	0	0
C=CCc1cccc(C=Nc2cc(Br)ccc2O)c1O	0	0	0	0	0	0
Cc1ccc(S(=O)(=O)N2[C@@H](c3ccc(Br)cc3)C(C(=O)O)=CC[C@H]2c2ccc(Cl)c(Cl)c2)cc1	0	0	40	0	0	0
SMILES	DNMT1 block	GRK2 inh	SUMO1-SIM PPI	Scp1 inh	STEP inh	LMPTP block
COCCNc1nc(NCc2cccs2)nc2ccsc12	0	-	0	-	0	0
Cc1cc(=O)oc2ccc(OCC(=O)NCc3ccco3)cc12	0	0	0	0	0	0
CC1(C(=O)NS(=O)(=O)c2ccc(Cl)cc2)CCN1C(=O)c1ccco1 (stereo unspecified)	0	-	0	-	0	0
O=c1cc(-c2ccc(O)cc2)oc2c(O)c(O)c(O)c(O)c12	0	0	0	69	0	0
CCOC(=O)C1=CCN(S(=O)(=O)c2ccc(C)cc2)C1c1cccc(Cl)c1 (stereo unspecified)	0	-	0	-	0	0
O=C(Cc1ccc(-n2c(=O)c3ccccc3n(Cc3ccc(F)cc3)c2=O)cc1)NCC1CCCO1 (stereo unspecified)	0	0	40.0	0	0	0
COc1ccccc1NC(=O)C(C)OC(=O)C1CC(=O)N(c2ccc3c(c2)OCCO3)C1 (stereo unspecified)	0	0	0	0	0	0
Clc1cccc(-c2ccc(C3Nc4cccc5cccc(c45)N3)o2)c1	0	0	0	0	0	53
O=S1(=O)CC(N2CCCCC2)CN1Cc1cn(Cc2ccc(C(F)(F)F)cc2)nn1 (stereo unspecified)	-	-	0	-	-	0
O=C(O)CC(NC(=O)C12CC3CC(CC(C3)C1)C2)c1ccc2c(c1)OCO2 (stereo unspecified)	0	0	0	0	0	0
CC(=O)c1cc2c(cc1NC(=O)CSc1ncccn1)OCO2	0	-	0	-	0	0
NC(CSC(c1ccccc1)(c1ccccc1)c1ccccc1)C(=O)O (stereo unspecified)	52.2	-	0	0	0	0
Cc1cc(C)cc(NC(=O)c2ccc(CNc3c(N4CCCC4)c(=O)c3=O)cc2)c1	0	0	51	0	0	0
CCc1nc(N)nc(N)c1-c1ccc(Cl)cc1	0	0	0	0	0	56
CC(=O)Nc1ccc(NC(=O)CSc2ccc(-c3ccc(-n4ccnc4)cc3)nn2)cc1	0	0	42	0	0	0
CCN(c1ccccc1)S(=O)(=O)c1cc(NC(=O)C2CC2)ccc1Cl	0	0	0	0	0	0
Cc1cc2c(cc1C)-n1nnnc1C(N1CCN(CC(=O)NC(C)C)CC1)C(=O)N2 (stereo unspecified)	-	-	0	-	-	0
O=C1CC(SC(=S)C2CCCC2=O)C(=O)N1 (stereo unspecified)	68.8	-	0	-	0	0
COC(=O)c1ccc(CNC(=O)CC[C@H]2O[C@@H](n3cc(C)c(=O)[nH]c3=O)C[C@@H]2O)cc1	0	-	0	-	0	0
COCCNC(=O)C[C@H]1C[C@H]2c3cc(NS(=O)(=O)c4ccc(F)cc4)ccc3O[C@H]2[C@H](CO)O1	0	-	0	-	0	0
CC(C)Nc1ncnc2c1cnn2-c1ccc(Cl)cc1	86	0	0	0	0	0
CC1(C(=O)NS(=O)(=O)C2CC2)CCCN(C(=O)c2ccc(C(F)(F)F)cc2)C1 (stereo unspecified)	0	-	0	-	0	0
CC(=O)Nc1ccc(-c2nc3cc(Cl)ccc3o2)cc1	0	0	0	61.7	0	0
